How the values were obtained:
Cytochrome P450 1A2 [1] = biological target: T1, Cytochrome P450 1A2 (Homo sapiens, UniProt P05177); experiment: Induction of CYP1A2 in human hepatocytes at 0.2 to 20 uM compared to omeprazole; type: ADME, cell-based, Hepatocyte
T1 sequence (P05177 whole entry): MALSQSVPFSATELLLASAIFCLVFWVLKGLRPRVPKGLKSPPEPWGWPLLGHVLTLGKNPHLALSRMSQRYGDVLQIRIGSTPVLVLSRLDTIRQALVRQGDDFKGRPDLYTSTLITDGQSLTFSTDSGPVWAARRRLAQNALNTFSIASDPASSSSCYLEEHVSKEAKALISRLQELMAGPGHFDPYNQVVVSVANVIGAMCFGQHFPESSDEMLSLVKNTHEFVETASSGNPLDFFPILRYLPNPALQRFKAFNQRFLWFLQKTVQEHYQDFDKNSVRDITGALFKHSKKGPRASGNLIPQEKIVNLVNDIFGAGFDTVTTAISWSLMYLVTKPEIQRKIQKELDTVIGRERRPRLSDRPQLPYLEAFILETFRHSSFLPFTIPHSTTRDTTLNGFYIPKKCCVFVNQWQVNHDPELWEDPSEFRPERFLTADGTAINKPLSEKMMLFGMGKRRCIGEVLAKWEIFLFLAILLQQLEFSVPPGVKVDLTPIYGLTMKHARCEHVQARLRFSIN
How it was run: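 Human hepatocytes treated over a concentration range; CYP1A2 fold induction expressed as percent of omeprazole; >30% taken as induction, <15% as none.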

Cytochrome P450 1A2 [2] = biological target: T1, Cytochrome P450 1A2; experiment: Inhibition of human CYP1A2; type: ADME
[3] = Clearance in rat; type: ADME, organism-based; settings: in vivo
Glutamate receptor 1 [4] = biological target: T2, Glutamate receptor 1 (Homo sapiens, UniProt P42261); experiment: (§1) Antagonist activity at human iGluA1 receptor flop isoform expressed in CHO-S cells coexpressing TARP gamma-2 assessed as inhibition of glutamate-induced increase in intracellular calcium levels after 2 mins followed by cyclothiazide/glutamate addition by fluo-4 AM dye based fluorescence imaging plate reader method; type: cell-based
T2 sequence (P42261 whole entry, canonical isoform): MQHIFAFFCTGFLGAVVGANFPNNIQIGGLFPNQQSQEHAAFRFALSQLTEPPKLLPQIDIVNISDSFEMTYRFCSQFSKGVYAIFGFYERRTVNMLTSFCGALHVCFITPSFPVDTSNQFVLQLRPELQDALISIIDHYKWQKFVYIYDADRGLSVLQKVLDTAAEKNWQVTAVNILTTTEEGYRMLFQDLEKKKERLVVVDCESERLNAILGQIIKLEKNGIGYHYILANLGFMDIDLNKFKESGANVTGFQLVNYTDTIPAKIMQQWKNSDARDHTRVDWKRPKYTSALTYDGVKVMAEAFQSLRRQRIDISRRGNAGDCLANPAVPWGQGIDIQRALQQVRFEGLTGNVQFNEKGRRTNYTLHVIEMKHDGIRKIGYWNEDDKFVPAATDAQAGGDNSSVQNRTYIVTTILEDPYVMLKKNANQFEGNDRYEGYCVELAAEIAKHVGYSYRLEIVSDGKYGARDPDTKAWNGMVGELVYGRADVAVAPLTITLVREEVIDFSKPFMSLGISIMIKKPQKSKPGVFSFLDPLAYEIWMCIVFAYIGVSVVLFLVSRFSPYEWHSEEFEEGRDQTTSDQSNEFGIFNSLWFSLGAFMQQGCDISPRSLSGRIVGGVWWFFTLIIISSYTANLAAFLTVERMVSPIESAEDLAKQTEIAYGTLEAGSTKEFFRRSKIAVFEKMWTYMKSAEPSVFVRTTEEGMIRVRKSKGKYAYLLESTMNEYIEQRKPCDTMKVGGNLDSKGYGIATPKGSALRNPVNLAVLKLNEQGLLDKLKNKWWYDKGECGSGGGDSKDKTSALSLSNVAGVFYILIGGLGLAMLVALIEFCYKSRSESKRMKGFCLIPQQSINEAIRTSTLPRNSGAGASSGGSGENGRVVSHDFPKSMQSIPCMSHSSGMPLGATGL

Glutamate receptor 1 [5] = biological target: T2, Glutamate receptor 1; experiment: Antagonist activity at human iGluA1 receptor flip isoform expressed in CHO-S cells assessed as inhibition of glutamate-induced increase in intracellular calcium levels after 2 mins followed by cyclothiazide/glutamate addition by fluo-4 NW dye based fluorescence imaging plate reader method; type: cell-based
Glutamate receptor 1 [6] = biological target: T2, Glutamate receptor 1; experiment: as §1, with “gamma-8 and human EAAT3” for “gamma-2”; type: cell-based
How it was run: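 Transiently transfected CHO-S cells (human GluA1Q flop with TARP γ-8 and human EAAT3, DNA ratio 2:3), frozen, thawed, plated overnight at 37 °C; Fluo-4 AM loading 2 h at 22 °C. Compound added, then 2 min later glutamate (5 μM final); cyclothiazide (20 μM) plus glutamate (45 μM) 2 min after. FLIPR Ca2+ read; inhibition relative to 167 μM nonselective antagonist and buffer baseline; four-parameter logistic IC50; mean ± SEM, n ≥ 2.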

Glutamate receptor 1 [7] = biological target: T2, Glutamate receptor 1; experiment: Antagonist activity at human iGluA1 receptor flop isoform expressed in CHO-S cells coexpressing TARP gamma-4 assessed as inhibition of glutamate-induced increase in intracellular calcium levels after 2 mins followed by cyclothiazide/glutamate addition by fluorescence imaging plate reader method; type: cell-based
How it was run: (§2)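 Human GluA1 flop transiently co-expressed with the TARP subtype in CHO-S cells. Frozen cells were thawed, plated at 50,000 cells/well and cultured overnight at 37 °C. Buffer was HBSS with 20 mM HEPES pH 7.4, 2.5 mM probenecid and 4 mM CaCl2. Compound was added, then cyclothiazide (20 μM final) plus glutamate (45 μM final). FLIPR Ca2+ read, normalised to full antagonist block and buffer baseline. Four-parameter IC50; mean ± SEM, n ≥ 2.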

Rattus norvegicus [8] = experiment: Protective index, ratio of TD50 for motor impairment to ED50 for inhibition of pentylenetetrazole-induced clonic convulsions in po dosed Sprague-Dawley rat
How it was run: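 PI = inverted screen TD50 divided by PTZ ED50. For the ED50, rats were dosed orally 30 min before PTZ (35 mg/kg, sc), with n = 10 per group. Read-out was % block of clonic convulsions; ED50 given with 95% confidence limits.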

Rattus norvegicus [9] = experiment: Toxicity in Sprague-Dawley rat assessed as motor impairment at 30 mg/kg, po by inverted screen test; type: organism-based; settings: in vivo
How it was run: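 Oral dosing in rats, then inverted screen motor-function score. Plasma exposure measured. Mean ± SEM of ≥4 rats/group, compared with vehicle control.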

Rattus norvegicus [10] = experiment: Anticonvulsant activity in po dosed Sprague-Dawley rat assessed as inhibition of pentylenetetrazole-induced clonic convulsions administered 30 mins prior to PTZ dosing measured over 30 mins; type: functional
Glutamate receptor 1 [11] = biological target: T2, Glutamate receptor 1; experiment: Antagonist activity at human iGluA1 receptor flop isoform expressed in CHO-S cells coexpressing TARP gamma-3 assessed as inhibition of glutamate-induced increase in intracellular calcium levels after 2 mins followed by cyclothiazide/glutamate addition by fluorescence imaging plate reader method; type: cell-based; how it was run: as §2
[12] = AUC in rat plasma at 30 mg/kg, po measured on day 1; type: ADME, organism-based
[13] = Cmax in rat plasma at 30 mg/kg, po measured on day 4; type: ADME, organism-based; set-up: dose 30 mg/kg, route oral
How it was run: (§3)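 Rats dosed orally at 30 mg/kg for 4 days; plasma Cmax and AUC determined.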

[14] = Cmax in rat plasma at 30 mg/kg, po measured on day 1; type: ADME, organism-based; set-up: dose 30 mg/kg, route oral
[15] = AUC in rat plasma at 30 mg/kg, po measured on day 4; type: ADME, organism-based; how it was run: as §3
UGT [16] = experiment: Drug metabolism assessed as UGT-mediated compound glucuronidation in rat liver microsomes; type: ADME; settings: read-out: Drug metabolism
How it was run: (§4)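 Microsomes incubated with appropriate cofactors for UGT; percent metabolism, n = 1.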

Hepatocyte [17] = experiment: Drug metabolism in rat hepatocytes assessed as glucuronidation by LC/MS/MS analysis; type: ADME, cell-based
UGT [18] = experiment: Drug metabolism assessed as UGT-mediated compound glucuronidation in human liver microsomes; type: ADME; settings: read-out: Drug metabolism; how it was run: as §4
Hepatocyte [19] = experiment: Drug metabolism in human hepatocytes assessed as sulfation by LC/MS/MS analysis; type: ADME, cell-based
Hepatocyte [20] = experiment: Drug metabolism in human hepatocytes assessed as oxidative metabolite formation; type: ADME, cell-based
Hepatocyte [21] = experiment: Drug metabolism in rat hepatocytes assessed as glucuronidation; type: ADME, cell-based
Hepatocyte [22] = experiment: Drug metabolism in human hepatocytes assessed as glucuronidation; type: ADME, cell-based
Hepatocyte [23] = experiment: Drug metabolism in rat hepatocytes assessed as oxidative metabolite formation; type: ADME, cell-based

Work on `C[C@H](c1ccc2[nH]c(=O)sc2c1)c1ccn(-c2ccccn2)n1` yielded an Activity (Cytochrome P450 1A2 [1]) of less than 15%, an IC50 (Cytochrome P450 1A2 [2]) of 4.67 µM and a clearance [3] of 144 mL/min/kg. For the same compound, the IC50 (Glutamate receptor 1 [4]) was 83.3 µM, the IC50 (Glutamate receptor 1 [5]) was 9.26 µM and the IC50 (Glutamate receptor 1 [6]) was 0.615 µM.

For `N#Cc1ccccc1-c1cc(-c2ccccn2)cn(-c2ccccc2)c1=O` [PERAMPANEL], the IC50 (Glutamate receptor 1 [7]) was 0.623 µM, the “Ratio TD50/ED50” value (Rattus norvegicus [8]) was 0.4 and the IC50 (Glutamate receptor 1 [4]) was 0.485 µM. For the same compound, the Activity (Rattus norvegicus [9]) was “Toxic”, the IC50 (Glutamate receptor 1 [5]) was 6.51 µM and the ED50 (Rattus norvegicus [10]) was 10.6 mg/kg. The IC50 (Glutamate receptor 1 [11]) was 0.243 µM and the IC50 (Glutamate receptor 1 [6]) was 1.18 µM.

`CN(c1ccc2[nH]ncc2c1)c1nc(-c2ccccn2)cs1` gave an AUC [12] of 52300 ng·h/mL, an IC50 (Cytochrome P450 1A2 [2]) of 0.222 µM and a clearance [3] of 71.5 mL/min/kg. For the same compound, the IC50 (Glutamate receptor 1 [4]) was greater than 83.3 µM, the Cmax [13] was 1930 ng/mL and the IC50 (Glutamate receptor 1 [5]) was greater than 83.3 µM. For the same compound, the IC50 (Glutamate receptor 1 [6]) was 0.147 µM, the Cmax [14] was 3740 ng/mL and the AUC [15] was 3150 ng·h/mL.

With `C[C@@H](c1ccc2[nH]c(=O)sc2c1)c1ccn(-c2ccccn2)n1` the Activity (Cytochrome P450 1A2 [1]) was less than 15%, the IC50 (Cytochrome P450 1A2 [2]) was greater than 10 µM and the clearance [3] was 99 mL/min/kg. The IC50 (Glutamate receptor 1 [4]) was 83.3 µM, the IC50 (Glutamate receptor 1 [5]) was 9.26 µM and the IC50 (Glutamate receptor 1 [6]) was 0.0509 µM.

`CCOCCN(c1ccc2[nH]c(=O)sc2c1)c1nc(-c2ccccn2)cs1` showed an IC50 (Glutamate receptor 1 [6]) of 0.022 µM.

Compound `C[C@@H](c1ccc2[nH]c(=O)sc2c1)c1ccn(-c2ccc(CCO)cn2)n1` has a clearance [3] of 16.3 mL/min/kg, an IC50 (Glutamate receptor 1 [4]) of 25.7 µM and an IC50 (Glutamate receptor 1 [5]) of 83.3 µM. It also gave an IC50 (Glutamate receptor 1 [6]) of 0.0616 µM.

In the case of `CN(c1ccc(O)cc1)c1nc(-c2ccccn2)cs1`, the IC50 (Glutamate receptor 1 [7]) is reported as greater than 83.3 µM, the clearance [3] is reported as 234 mL/min/kg and the metabolised (UGT [16]) is reported as 99%. It also gave an IC50 (Glutamate receptor 1 [4]) greater than 83.3 µM, an IC50 (Glutamate receptor 1 [5]) greater than 83.3 µM and an IC50 (Glutamate receptor 1 [11]) greater than 83.3 µM. For the same compound, the IC50 (Glutamate receptor 1 [6]) was 2.97 µM, the Drug metabolism (Hepatocyte [17]) was “metabolite_detected” and the metabolised (UGT [18]) was 33%. The Drug metabolism (Hepatocyte [19]) was “metabolite_detected”.

Work on `C[C@@H](c1ccc2[nH]c(=O)sc2c1)c1ccn(-c2ccc(CCC(C)(C)O)cn2)n1` yielded a clearance [3] of 6 mL/min/kg, an IC50 (Glutamate receptor 1 [4]) of 9.26 µM and an IC50 (Glutamate receptor 1 [5]) of 9.26 µM. For the same compound, the IC50 (Glutamate receptor 1 [6]) was 0.16 µM.

With `CN(c1ccc2[nH]ncc2c1)c1ccn(-c2ccccn2)n1` the IC50 (Cytochrome P450 1A2 [2]) was 0.23 µM, the clearance [3] was 61.3 mL/min/kg and the IC50 (Glutamate receptor 1 [4]) was greater than 83.3 µM. The IC50 (Glutamate receptor 1 [5]) was greater than 83.3 µM and the IC50 (Glutamate receptor 1 [6]) was 0.353 µM.

`CN(c1ccc2[nH]c(=O)sc2c1)c1nc(-c2ccccn2)cs1` showed an IC50 (Cytochrome P450 1A2 [2]) of 0.36 µM, a clearance [3] of 96.6 mL/min/kg and an IC50 (Glutamate receptor 1 [4]) greater than 83.3 µM. The IC50 (Glutamate receptor 1 [5]) was greater than 83.3 µM and the IC50 (Glutamate receptor 1 [6]) was 0.07 µM.

`C[C@@H](c1ccc2[nH]c(=O)sc2c1)c1ccn(-c2ccc(F)cn2)n1` gave a clearance [3] of 42.2 mL/min/kg, an IC50 (Glutamate receptor 1 [4]) of 83.3 µM and an IC50 (Glutamate receptor 1 [5]) of 83.3 µM. The IC50 (Glutamate receptor 1 [6]) was 0.0536 µM.

`Cn1ccc(CN(c2ccc3[nH]ncc3c2)c2nc(-c3ccccn3)cs2)n1` gave an Activity (Cytochrome P450 1A2 [1]) of less than 15%, an IC50 (Cytochrome P450 1A2 [2]) greater than 10 µM and an IC50 (Glutamate receptor 1 [4]) of 83.3 µM. The IC50 (Glutamate receptor 1 [5]) was 83.3 µM and the IC50 (Glutamate receptor 1 [6]) was 0.0539 µM.

With `C[C@H](c1ccc2[nH]c(=O)sc2c1)c1ccn(-c2ccc(CCO)cn2)n1` the IC50 (Glutamate receptor 1 [4]) was 9.26 µM, the IC50 (Glutamate receptor 1 [5]) was 9.26 µM and the IC50 (Glutamate receptor 1 [6]) was 2.82 µM.

`CC(c1ccc2[nH]c(=O)sc2c1)c1ccn(-c2ccccn2)n1` (racemic) gave an Activity (Cytochrome P450 1A2 [1]) of less than 15%, an IC50 (Cytochrome P450 1A2 [2]) of 8.68 µM and a clearance [3] of 115 mL/min/kg. The IC50 (Glutamate receptor 1 [4]) was 83.3 µM, the IC50 (Glutamate receptor 1 [5]) was 83.3 µM and the IC50 (Glutamate receptor 1 [6]) was 0.122 µM. The Drug metabolism (Hepatocyte [20]) was “metabolite_detected”, the Drug metabolism (Hepatocyte [21]) was “metabolite_detected” and the Drug metabolism (Hepatocyte [22]) was “metabolite_detected”. For the same compound, the Drug metabolism (Hepatocyte [23]) was “metabolite_detected”.

Compound `C[C@H](c1ccc2[nH]c(=O)sc2c1)c1ccn(-c2ccc(OCCO)cn2)n1` has an IC50 (Glutamate receptor 1 [4]) of 9.26 µM, an IC50 (Glutamate receptor 1 [5]) of 9.26 µM and an IC50 (Glutamate receptor 1 [6]) of 1.79 µM.

From ChEMBL document CHEMBL3822422, “Discovery of the First α-Amino-3-hydroxy-5-methyl-4-isoxazolepropionic Acid (AMPA) Receptor Antagonist Dependent upon Transmembrane AMPA Receptor Regulatory Protein (TARP) γ-8” (J Med Chem, 2016)
